ChEMBL document CHEMBL1126153, “Synthesis and biological activity of certain alkyl 5-(alkoxycarbonyl)-1H-benzimidazole-2-carbamates and related derivatives: a new class of potential antineoplastic and antifilarial agents” (J Med Chem, 1992)

How the values were obtained:
Brugia pahangi [1] = assay: Antifilarial activity measured against the adult worms of Brugia pahangi in jirds by subcutaneous administration; set-up: concentration or dose not given beside the values
L1210 [2] = assay: In vitro test against L1210 murine leukemia cell growth rate at 10 uM concentration; type: functional, Mus musculus
In short: (§1)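 L1210 cells were grown in static suspension culture in Fischer's medium with test compound, and counted twice daily over 3 days. Growth rate is the control population doubling time (average 12 h) divided by the treated doubling time, as a % of control. The IC50 is the concentration that reduces the growth rate to 50% of control.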

L1210 [3] = assay: Compound was tested in vitro against L1210 murine leukemia cell growth rate at a concentration of 100 uM; type: functional, Mus musculus
In short: as §1

L1210 [4] = assay: Compound was tested in vitro for its inhibitory activity against L1210 murine leukemia cell growth at a concentration of 100 uM; type: functional, cell-based; conditions: Mus musculus
In short: as §1

Brugia pahangi [5] = assay: Antifilarial activity measured against the adult worms of Brugia pahangi in jirds by subcutaneous administration; type: functional; set-up: concentration or dose not given beside the values
In short: (§2)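 Jirds carrying implanted adult worms (three to five per group) were dosed once daily for 5 consecutive days, or on day 1 only where noted. Dosing was subcutaneous or oral, with drug as a solution or suspension in aqueous 1% (hydroxyethyl)cellulose plus 0.1% Tween 80. Survivors were necropsied 55 to 70 days after the first dose and searched for adult worms. Counts are given as % of control.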

L1210 [6] = assay: In vitro for its inhibitory activity against L1210 murine leukemia cell growth; type: functional, cell-based; conditions: Mus musculus
In short: as §1

Brugia pahangi [7] = assay: Antifilarial activity was measured against the adult worms of Brugia pahangi in jirds by oral administration at a dose of 100 mg/kg/day; type: functional
In short: as §2

Brugia pahangi [8] = assay: Antifilarial activity was measured against the adult worms of Brugia pahangi in jirds by subcutaneous administration at a dose of 6.2 mg/kg/day; type: functional
In short: as §2

Brugia pahangi [9] = assay: Antifilarial activity was measured against the adult worms of Brugia pahangi in jirds by subcutaneous administration at a dose of 12.5 mg/kg/day; type: functional
In short: as §2

Homo sapiens [10] = species: Homo sapiens; assay: Compound was tested in vitro for its inhibitory activity against human epidermoid carcinoma cell (H. Ep. 2) growth at a concentration of 10 uM; type: functional; conditions: HEp-2
Homo sapiens [11] = species: Homo sapiens; assay: Compound was tested in vitro against human epidermoid carcinoma cell (H. Ep. 2) growth rate at a concentration of 10 uM; type: functional
Brugia pahangi [12] = assay: Antifilarial activity was measured against the adult worms of Brugia pahangi in jirds by subcutaneous administration at a dose of 1.6 mg/kg/day; type: functional
In short: as §2

Brugia pahangi [13] = assay: Antifilarial activity was measured against the adult worms of Brugia pahangi in jirds by subcutaneous administration at a dose of 50 mg/kg/day; type: functional
In short: as §2

Brugia pahangi [14] = assay: Antifilarial activity was measured against the adult worms of Brugia pahangi in jirds by subcutaneous administration at a dose of 100 mg/kg/day; type: functional
In short: as §2

Brugia pahangi [15] = assay: Antifilarial activity was measured against the adult worms of Brugia pahangi in jirds by subcutaneous administration at a dose of 25 mg/kg/day
Acanthocheilonema viteae [16] = assay: Antifilarial activity was measured against the adult worms of Acanthocheilonema viteae in jirds by oral administration at a dose of 100 mg/kg/5 days; type: functional
In short: as §2

Brugia pahangi [17] = assay: Antifilarial activity was measured against the adult worms of Brugia pahangi in jirds by subcutaneous administration at a concentration of 100 mg/kg/day
Acanthocheilonema viteae [18] = assay: Antifilarial activity was measured against the adult worms of Acanthocheilonema viteae in jirds by subcutaneous administration at a concentration of 50 mg/kg/day; type: functional
In short: as §2

Acanthocheilonema viteae [19] = assay: Antifilarial activity was measured against the adult worms of Acanthocheilonema viteae in jirds by oral administration at a concentration of 100 mg/kg/day; type: functional
In short: as §2

Brugia pahangi [20] = assay: Antifilarial activity was measured against the adult worms of Brugia pahangi in jirds by subcutaneous administration at a dose of 6.5 mg/kg/day; type: functional
In short: as §2

Acanthocheilonema viteae [21] = assay: Antifilarial activity was measured against the adult worms of Acanthocheilonema viteae in jirds by subcutaneous administration at a dose of 15.6 mg/kg/5 days; type: functional; conditions: in the assay text read “1.56 mg/kg/5 days” for “15.6 mg/kg/5 days”
In short: as §2

Brugia pahangi [22] = assay: Antifilarial activity was measured against the adult worms of Brugia pahangi in jirds by subcutaneous administration at a concentration of 25 mg/Kg/day
Brugia pahangi [23] = assay: Antifilarial activity was measured against the adult worms of Brugia pahangi in jirds by subcutaneous administration at a concentration of 12.5 mg/Kg/day
Brugia pahangi [24] = assay: Antifilarial activity was measured against the adult worms of Brugia pahangi in jirds by subcutaneous administration at a dose of 25 mg/Kg/day; type: functional
In short: as §2

Brugia pahangi [25] = assay: Antifilarial activity was measured against the adult worms of Brugia pahangi in jirds by subcutaneous administration at a dose of 6.2 mg/Kg/day; type: functional
In short: as §2

Brugia pahangi [26] = assay: Antifilarial activity was measured against the adult worms of Brugia pahangi in jirds by subcutaneous administration at a dose of 100 mg/Kg/day; type: functional
In short: as §2

COC(=O)Nc1nc2cc(C(=O)Nc3ccc(F)cc3)ccc2[nH]1
Control (Brugia pahangi [1]): 67%
Control (L1210 [2]): 92%

COC(=O)Nc1nc2cc(C(=O)N3CCOCC3)ccc2[nH]1
Control (L1210 [3]): 0%
IC50 (L1210 [4]): 60 µM

COC(=O)Nc1nc2cc(C(=O)OCCC(C)CC(C)(C)C)ccc2[nH]1 (stereo unspecified)
Control (L1210 [2]): 0%
Control (Brugia pahangi [5]): 85%
IC50 (L1210 [6]): 0.74 µM

COC(=O)Nc1nc2cc(C(=O)OC(C)C)ccc2[nH]1
Control (Brugia pahangi [7]): 100%
Control (Brugia pahangi [8]): 18%
Control (Brugia pahangi [9]): 0%
Control (Brugia pahangi [1]): 0%
Control (L1210 [2]): 0%
IC50 (Homo sapiens [10]): 0.22 µM
Control (Homo sapiens [11]): 0%
Control (Brugia pahangi [12]): 51%
IC50 (L1210 [6]): 0.7 µM

CCNC(=O)c1ccc2[nH]c(NC(=O)OC)nc2c1
Control (Brugia pahangi [7]): 89%
Control (Brugia pahangi [13]): 0%
Control (L1210 [2]): 41%
IC50 (Homo sapiens [10]): 6 µM
Control (Homo sapiens [11]): 0%
Control (Brugia pahangi [14]): 0%
IC50 (L1210 [6]): 10 µM
Control (Brugia pahangi [15]): 0%
Control (Acanthocheilonema viteae [16]): 80%

O=C(Nc1nc2cc(C(=O)OCC3CC3)ccc2[nH]1)OCC1CC1
Control (L1210 [2]): 24%
Control (Brugia pahangi [5]): 72%
IC50 (L1210 [6]): 2.2 µM

CCOC(=O)Nc1nc2cc(C(=O)O)ccc2[nH]1
Control (L1210 [3]): 100%
Control (Brugia pahangi [5]): 90%

CCCOC(=O)c1ccc2[nH]c(NC(=O)OC)nc2c1
Control (Brugia pahangi [17]): 100%
Control (L1210 [2]): 38%
IC50 (L1210 [6]): 7.4 µM

COC(=O)Nc1nc2cc(C(=O)OCc3cccs3)ccc2[nH]1
Control (L1210 [2]): 93%
IC50 (Homo sapiens [10]): 2.3 µM
Control (Homo sapiens [11]): 0%
Control (Brugia pahangi [5]): 71%

COC(=O)Nc1nc2cc(C(=O)N3CCN(C(=O)N(C)C)CC3)ccc2[nH]1
Control (Brugia pahangi [1]): 94%

CCN(CC)C(=O)N1CCN(C(=O)c2ccc3[nH]c(NC(=O)OC)nc3c2)CC1
Control (Brugia pahangi [1]): 100%
Control (L1210 [2]): 100%

COC(=O)Nc1nc2cc(C(=O)OCc3ccc(F)cc3)ccc2[nH]1
Control (Brugia pahangi [5]): 83%

COC(=O)Nc1nc2cc(C(=O)N3CCN(C)CC3)ccc2[nH]1
Control (Brugia pahangi [17]): 101%
Control (L1210 [2]): 100%

CCOC(=O)Nc1nc2cc(C(=O)OCC)ccc2[nH]1
Control (L1210 [2]): 0%
IC50 (Homo sapiens [10]): 0.29 µM
Control (Homo sapiens [11]): 0%
Control (Brugia pahangi [5]): 62%
IC50 (L1210 [6]): 0.76 µM

COC(=O)Nc1nc2cc(C(=O)N3CCNCC3)ccc2[nH]1
Control (Brugia pahangi [1]): 55%

COC(=O)Nc1nc2cc(C(=O)N(C)C)ccc2[nH]1
Control (Brugia pahangi [1]): 95%
Control (L1210 [2]): 88%

COC(=O)Nc1nc2cc(NC(=O)c3cccc(F)c3)ccc2[nH]1
Control (L1210 [2]): 100%

COC(=O)Nc1nc2cc(C(=O)OCC3CC3)ccc2[nH]1
Control (L1210 [2]): 45%
Control (Brugia pahangi [5]): 69%
IC50 (L1210 [6]): 6.9 µM

COC(=O)Nc1nc2cc(C(=O)OCCC(C)C)ccc2[nH]1
Control (L1210 [2]): 60%
Control (Brugia pahangi [5]): 69%
IC50 (L1210 [6]): 10 µM

COC(=O)Nc1nc2cc(C(=O)Nc3ccc(C(F)(F)F)cc3)ccc2[nH]1
Control (Brugia pahangi [1]): 77%
Control (L1210 [2]): 100%

C#CCOC(=O)c1ccc2[nH]c(NC(=O)OC)nc2c1
Control (L1210 [2]): 58%
Control (Brugia pahangi [5]): 79%
IC50 (L1210 [6]): 10 µM

COC(=O)Nc1nc2cc(NC(=O)c3ccccc3F)ccc2[nH]1
Control (L1210 [3]): 0%
Control (Brugia pahangi [1]): 116%
IC50 (L1210 [4]): 14 µM

COC(=O)Nc1nc2cc(C(=O)NCC(C)(C)C)ccc2[nH]1
Control (Brugia pahangi [1]): 50%
Control (Brugia pahangi [17]): 0%
Control (L1210 [2]): 48%
Control (Acanthocheilonema viteae [18]): 0%
IC50 (L1210 [6]): 8.6 µM
Control (Acanthocheilonema viteae [19]): 54%

CC(C)OC(=O)Nc1nc2cc(C(=O)OC(C)C)ccc2[nH]1
Control (L1210 [2]): 0%
IC50 (Homo sapiens [10]): 0.39 µM
Control (Homo sapiens [11]): 0%
Control (Brugia pahangi [5]): 87%
IC50 (L1210 [6]): 0.73 µM

COC(=O)Nc1nc2cc(C(=O)NC(C)C)ccc2[nH]1
Control (Brugia pahangi [7]): 110%
Control (Brugia pahangi [20]): 4%
Control (Brugia pahangi [9]): 0%
Control (L1210 [2]): 0%
IC50 (Homo sapiens [10]): 1.6 µM
Control (Homo sapiens [11]): 0%
Control (Acanthocheilonema viteae [21]): 57%
Control (Brugia pahangi [5]): 0%
Control (Brugia pahangi [12]): 94%
IC50 (L1210 [6]): 2 µM

COC(=O)Nc1nc2cc(NC(=O)c3ccc(F)cc3)ccc2[nH]1
Control (Brugia pahangi [1]): 133%

COC(=O)Nc1nc2cc(C(=O)OC)ccc2[nH]1
Control (L1210 [2]): 50%
IC50 (Homo sapiens [10]): 1.1 µM
Control (Brugia pahangi [22]): 4%
Control (Homo sapiens [11]): 0%
Control (Brugia pahangi [23]): 12%
Control (Brugia pahangi [24]): 53%
IC50 (L1210 [6]): 5 µM
Control (Brugia pahangi [25]): 79%

COC(=O)Nc1nc2cc(C(=O)O)ccc2[nH]1
Control (Brugia pahangi [26]): 0%
Control (L1210 [2]): 100%

C=CCOC(=O)c1ccc2[nH]c(NC(=O)OC)nc2c1
Control (L1210 [2]): 75%
Control (Brugia pahangi [5]): 87%
IC50 (L1210 [6]): > 10 µM

COC(=O)Nc1nc2cc(C(=O)OCC(C)(C)C)ccc2[nH]1
Control (Brugia pahangi [5]): 82%

CCCOC(=O)Nc1nc2cc(C(=O)OCCC)ccc2[nH]1
Control (L1210 [2]): 36%
Control (Brugia pahangi [5]): 85%
IC50 (L1210 [6]): 8.2 µM

CCOC(=O)c1ccc2[nH]c(NC(=O)OC)nc2c1
Control (Brugia pahangi [9]): 6%
Control (L1210 [2]): 0%
IC50 (Homo sapiens [10]): 0.24 µM
Control (Homo sapiens [11]): 0%
Control (Brugia pahangi [5]): 0%
Control (Brugia pahangi [12]): 100%
IC50 (L1210 [6]): 2.8 µM

COC(=O)Nc1nc2cc(C(=O)c3cccs3)ccc2[nH]1 [NOCODAZOLE]
Control (L1210 [2]): 0%
IC50 (Homo sapiens [10]): 0.033 µM
Control (Homo sapiens [11]): 0%
IC50 (L1210 [6]): 0.038 µM
